In ChEMBL document CHEMBL1129056, “Synthesis and in vitro evaluation of new wortmannin esters: potent inhibitors of phosphatidylinositol 3-kinase” (J Med Chem, 1996):
≈ marks a conversion by molar mass, not a printed value.

Assays:
[1] = system: CCRF-CEM; test: Cytotoxicity in rapidly proliferating CCRF-CEM cell lines after 72 hr exposure; type: functional, Homo sapiens
[2] = Inhibition of Phosphatidylinositol 3-kinase from bovine brain; design: species or system Bos taurus
Summary of the method: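 Purified bovine brain PI 3-kinase with phosphatidylinositol as substrate. Lipid products extracted and separated by TLC with autoradiography. PI-3-P spots scraped and counted by liquid scintillation.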

Structure (SMILES) | CT50 [1] [µg/mL] | IC50 [2] [ng/mL]
COC[C@H]1OC(=O)c2coc3c2[C@@]1(C)C1=C(C3=O)[C@@H]2CCC(=O)[C@@]2(C)C[C@H]1OC(=O)CC(C)C | 0.6 | 1.16 (≈ 2.47 nM)
COC[C@H]1OC(=O)c2coc3c2[C@@]1(C)C1=C(C3=O)[C@@H]2CCC(=O)[C@@]2(C)C[C@H]1OC(=O)CCl | 0.7 | 1.3 (≈ 2.81 nM)
CCC(=O)O[C@@H]1C[C@]2(C)C(O)CC[C@H]2C2=C1[C@]1(C)c3c(coc3C2=O)C(=O)O[C@@H]1COC (some centres undefined) | 0.2 | 0.38 (≈ 0.855 nM)
COC[C@H]1OC(=O)c2coc3c2[C@@]1(C)C1=C(C3=O)[C@@H]2CCC(=O)[C@@]2(C)CC1=O | 2.8 | 1.6 (≈ 4.16 nM)
CCCC(=O)O[C@@H]1C[C@]2(C)C(=O)CC[C@H]2C2=C1[C@]1(C)c3c(coc3C2=O)C(=O)O[C@@H]1COC | 0.3 | 0.4 (≈ 0.876 nM)
COC[C@H]1OC(=O)c2coc3c2[C@@]1(C)C1=C(C3=O)[C@@H]2CCC(=O)[C@@]2(C)C[C@H]1OC(C)=O [WORTMANNIN] | 0.9 | 1.8 (≈ 4.2 nM)
COC[C@H]1OC(=O)c2coc3c2[C@@]1(C)C1=C(C3=O)[C@@H]2CCC(=O)[C@@]2(C)C[C@H]1O | 2 | 10 (≈ 25.9 nM)
COC[C@H]1OC(=O)c2coc3c2[C@@]1(C)C1=C(C3=O)[C@@H]2CCC(=O)[C@@]2(C)C[C@H]1OC(=O)Cc1ccccc1 | 1 | 1.53 (≈ 3.03 nM)
CCC(=O)O[C@@H]1C[C@]2(C)C(OC(C)=O)CC[C@H]2C2=C1[C@]1(C)c3c(coc3C2=O)C(=O)O[C@@H]1COC (some centres undefined) | 3.1 | 56.5 (≈ 116 nM)
CCC(=O)O[C@@H]1C[C@]2(C)C(=O)CC[C@H]2C2=C1[C@]1(C)c3c(coc3C2=O)C(=O)O[C@@H]1COC | 0.2 | 0.6 (≈ 1.36 nM)
CCCCC(=O)O[C@@H]1C[C@]2(C)C(=O)CC[C@H]2C2=C1[C@]1(C)c3c(coc3C2=O)C(=O)O[C@@H]1COC | 0.8 | 1.2 (≈ 2.55 nM)
C=CC(=O)O[C@@H]1C[C@]2(C)C(=O)CC[C@H]2C2=C1[C@]1(C)c3c(coc3C2=O)C(=O)O[C@@H]1COC | 0.4 | 0.95 (≈ 2.16 nM)
